Assay results from ChEMBL document CHEMBL5257128, “Design, synthesis and biological evaluation of covalent peptidomimetic 3CL protease inhibitors containing nitrile moiety” (Bioorg Med Chem, 2023).

How the values were obtained:
SARS-CoV-2 = experiment: Antiviral activity against SARS-CoV-2 infected in African green monkey Vero E6 cells pre-incubated for 1 hr followed by viral infection measured after 2 hrs by qRT-PCR analysis; type: functional, organism-based; conditions: Severe acute respiratory syndrome coronavirus 2, Vero C1008
[1] = Metabolic stability in human liver microsomes assessed as half life in presence of NADPH incubated upto 45 mins by LC/MS analysis; type: ADME, Microsome; conditions: 0.75 h
Method in brief: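 Human or mouse liver microsomes, final protein 0.5 mg/mL, in K/Mg buffer. Compound was added from a 1.5 µM spiking solution containing 0.75 mg/mL microsomes, then preincubated 5 min at 37 °C. The reaction was started with NADPH (6 mM stock) and sampled at 0, 5, 15, 30 and 45 min. Samples were quenched with acetonitrile containing internal standard, centrifuged, and the supernatant analysed by LC/MS.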

[2] = Metabolic stability in mouse liver microsomes assessed as half life in presence of NADPH incubated upto 45 mins by LC/MS analysis; type: ADME, Microsome; conditions: 0.75 h
Method in brief: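 Mouse liver microsomes at 0.5 mg/mL final protein in K/Mg buffer, preincubated 5 min at 37 °C. Reaction started with NADPH (6 mM stock) and sampled at 0, 5, 15, 30 and 45 min. Each sample was quenched with acetonitrile containing internal standard, centrifuged, diluted with water, and analysed by LC/MS for remaining parent.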

[3] = Tmax in mouse at 10 mg/kg, iv by LC-MS/MS analysis; type: ADME, organism-based; conditions: in vivo
[4] = Cmax in mouse at 20 mg/kg, po by LC-MS/MS analysis; type: ADME, organism-based; set-up: dose 20 mg/kg, route po; conditions: in vivo
[5] = Cmax in mouse at 10 mg/kg, iv by LC-MS/MS analysis; type: ADME, organism-based; set-up: dose 10 mg/kg, route iv; conditions: in vivo
[6] = AUClast in mouse at 20 mg/kg, po by LC-MS/MS analysis; type: ADME, organism-based; set-up: dose 20 mg/kg, route po; conditions: in vivo
[7] = AUClast in mouse at 10 mg/kg, iv by LC-MS/MS analysis; type: ADME, organism-based; set-up: dose 10 mg/kg, route iv; conditions: in vivo
[8] = Observed AUCinfinity in mouse at 20 mg/kg, po by LC-MS/MS analysis; type: ADME, organism-based; set-up: dose 20 mg/kg, route po; conditions: in vivo
[9] = Observed AUCinfinity in mouse at 10 mg/kg, iv by LC-MS/MS analysis; type: ADME, organism-based; set-up: dose 10 mg/kg, route iv; conditions: in vivo
[10] = Observed MRTinfinity in mouse at 20 mg/kg, po by LC-MS/MS analysis; type: ADME, organism-based; conditions: in vivo
[11] = Observed MRTinfinity in mouse at 10 mg/kg, iv by LC-MS/MS analysis; type: ADME, organism-based; conditions: in vivo
[12] = Observed volume of distribution at steady state in mouse at 10 mg/kg, iv by LC-MS/MS analysis; type: ADME, organism-based; conditions: in vivo
[13] = Oral bioavailability in mouse at 20 mg/kg by LC-MS/MS analysis; type: ADME, organism-based; conditions: in vivo
[14] = target: Replicase polyprotein 1ab (Severe acute respiratory syndrome coronavirus 2, UniProt P0DTD1); experiment: Inhibition of full length SARS-CoV-2 3CL protease expressed in Escherichia coli BL21 (DE3) using Dacyl-KTSAVLQSGFRKME-Edans fluorogenic peptide as substrate pre-incubated for 10 mins followed by substrate addition by FRET assay
Vero C1008 = experiment: Cytotoxicity against African green monkey Vero E6 cells assessed as reduction in cell viability measured after 24 hrs by CCK8 assay; type: toxicity, cell-based; conditions: chlorocebus sabaeus, vero c1008, 24 h
[15] = Half life in mouse at 10 mg/kg, iv by LC-MS/MS analysis; type: ADME, organism-based; conditions: in vivo
[16] = Half life in mouse at 20 mg/kg, po by LC-MS/MS analysis; type: ADME, organism-based; conditions: in vivo
[17] = Tmax in mouse at 20 mg/kg, po by LC-MS/MS analysis; type: ADME, organism-based; conditions: in vivo
[18] = Selectivity Index, ratio of CC50 for African green monkey Vero E6 cells to EC50 for antiviral activity against SARS-CoV-2 infected in African green monkey Vero E6; type: toxicity, Vero C1008; conditions: read-out: Ratio CC50/EC50

CC(C)(C)[C@H](NC(=O)C(F)(F)F)C(=O)N1C[C@H]2[C@@H]([C@H]1C(=O)N[C@H](C#N)C[C@@H]1CCNC1=O)C2(C)C
EC50 (SARS-CoV-2): 0.58 µM
t1/2 [1]: 37.93 min
t1/2 [2]: 4.64 min
Tmax [3]: 4.98 min
Cmax [4]: 2.52164 µg/mL
Cmax [5]: 9.63 µg/mL
AUClast [6]: 2.30832 µg·h/mL
AUClast [7]: 3.33646 µg·h/mL
AUC [8]: 2.31194 µg·h/mL
AUC [9]: 3.36132 µg·h/mL
MRT [10]: 51 min
MRT [11]: 23.4 min
Vdss ([12]; iv, 10 mg/kg): 1.18 L/kg
F [13]: 34.59%

CC(C)(C)[C@H](NS(=O)(=O)C1CC1)C(=O)N1C[C@H]2[C@@H]([C@H]1C(=O)N[C@H](C#N)C[C@@H]1CCNC1=O)C2(C)C
IC50 [14]: 0.0228 µM

CC(C)(C)[C@H](NC(=O)C(F)(F)F)C(=O)N1[C@@H]2CC[C@@H](C2)[C@H]1C(=O)N[C@H](C#N)C[C@@H]1CCNC1=O
IC50 [14]: 0.0546 µM

CC(C)(C)[C@H](NC(=O)C(F)(F)F)C(=O)N1CC2(CC2)C[C@H]1C(=O)N[C@H](C#N)C[C@@H]1CCNC1=O
IC50 [14]: 0.0368 µM

CC(C)(C)[C@H](NS(=O)(=O)C(F)(F)F)C(=O)N1C[C@H]2[C@@H]([C@H]1C(=O)N[C@H](C#N)C[C@@H]1CCNC1=O)C2(C)C
IC50 [14]: 0.0224 µM
EC50 (SARS-CoV-2): 0.17 µM
CC50 (Vero C1008): > 200 µM
t1/2 [1]: 652.17 min
t1/2 [2]: 97.89 min
t1/2 [15]: 21 min
t1/2 [16]: 42.6 min
Tmax [17]: 30 min
Tmax [3]: 4.8 min
Cmax [4]: 2.05236 µg/mL
Cmax [5]: 10.5 µg/mL
AUClast [6]: 1.90184 µg·h/mL
AUClast [7]: 4.11855 µg·h/mL
AUC [8]: 1.9049 µg·h/mL
AUC [9]: 4.12005 µg·h/mL
MRT [10]: 48 min
MRT [11]: 17.4 min
Vd ([12]; read-out: Vdss): 0.69 L/kg
F [13]: 23.09%
selectivity ratio [18]: > 1500
